Here are results for 1 compound from ChEMBL document CHEMBL4017509, “A Dual Modulator of Farnesoid X Receptor and Soluble Epoxide Hydrolase To Counter Nonalcoholic Steatohepatitis” (J Med Chem, 2017).

For series [1], the target named is T1, Bile acid receptor (Homo sapiens) (UniProt Q96RI1).
T1 sequence (whole entry): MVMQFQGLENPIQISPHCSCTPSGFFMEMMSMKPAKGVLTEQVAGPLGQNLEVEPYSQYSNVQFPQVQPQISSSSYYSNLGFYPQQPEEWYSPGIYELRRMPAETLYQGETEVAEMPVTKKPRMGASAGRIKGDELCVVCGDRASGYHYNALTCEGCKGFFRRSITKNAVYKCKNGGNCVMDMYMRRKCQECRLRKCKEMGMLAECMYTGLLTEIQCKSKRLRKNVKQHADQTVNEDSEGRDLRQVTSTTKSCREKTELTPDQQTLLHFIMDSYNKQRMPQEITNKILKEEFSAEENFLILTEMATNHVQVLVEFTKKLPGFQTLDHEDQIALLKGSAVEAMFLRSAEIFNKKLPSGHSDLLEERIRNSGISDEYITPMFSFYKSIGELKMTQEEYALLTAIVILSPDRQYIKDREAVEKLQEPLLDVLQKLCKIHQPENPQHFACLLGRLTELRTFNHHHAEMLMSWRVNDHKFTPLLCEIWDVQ
The experiment in a line: Transactivation of human FXR expressed in human HeLa cells co-expressing BSEP at 50 uM after 24 hrs by dual-glo luciferase reporter gene assay relative to GW4064. The class given is cell-based. Put shortly:
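HeLa cells in DMEM/10% FCS at 37 °C, 5% CO2; switched to 0.5% charcoal-stripped FCS before calcium phosphate co-transfection with pcDNA3-hFXR, pSG5-hRXR, BSEP promoter–firefly luciferase reporter and pRL-SV40 renilla. Compound in 0.1% DMSO, phenol red-free medium, 24 h.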

The target of series [2] is Peroxisome proliferator-activated receptor delta (Homo sapiens) (UniProt Q03181). The experiment in a line: Transactivation of human GAL4-fused PPARdelta ligand binding domain expressed in […] cells at 10 uM after 12 to 14 hrs by dual-glo luciferase reporter gene assay. Type of series: cell-based. Put shortly: (§1)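 HEK293T cells in DMEM/10% FCS, Opti-MEM before Lipofectamine LTX transfection with pFR-Luc reporter, pRL-SV40 and pFA-CMV GAL4–LBD plasmid. 5 h later compound in 0.1% DMSO, Opti-MEM, overnight (12−14 h). Dual luciferase; firefly/renilla ×1000 = RLU, fold over DMSO control; triplicates, ≥3 independent repeats.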

The target in series [3] is Retinoic acid receptor alpha (Homo sapiens) (UniProt P10276). The experiment in a line: Transactivation of human GAL4-fused RARalpha ligand binding domain expressed in […] cells at 10 uM after 12 to 14 hrs by dual-glo luciferase reporter gene assay. Type of series: cell-based. The essentials: as §1
In series [4] the target is Retinoic acid receptor beta (Homo sapiens) (UniProt P10826). Description: Transactivation of human GAL4-fused RARbeta ligand binding domain expressed in […] cells at 10 uM after 12 to 14 hrs by dual-glo luciferase reporter gene assay. The class given is cell-based. Put shortly:
as §1

Series [5] addresses Vitamin D3 receptor (Homo sapiens) (UniProt P11473). The experiment in a line: Transactivation of human GAL4-fused VDR ligand binding domain expressed in […] cells at 10 uM after 12 to 14 hrs by dual-glo luciferase reporter gene assay. Type of series: cell-based. The essentials:
as §1

Series [6] concerns the target T1, Bile acid receptor (Homo sapiens). Description: Transactivation of FXR in human HepG2 cells assessed as SHP mRNA expression at 1 uM after 8 to 16 hrs by SYBR green based qRT-PCR analysis relative to DMSO control. The class given is cell-based. Put shortly: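 HepG2 cells incubated with test compound (0.1 and 1 μM) or 0.1% DMSO for 8 or 16 h, washed in cold PBS, RNA extracted; target mRNA by SYBR Green qRT-PCR, duplicate samples, ≥4 independent experiments; comparative ΔΔCt with GAPDH reference, vehicle set as 100%.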

In series [7] the target is Oxysterols receptor LXR-alpha (Homo sapiens) (UniProt Q13133). Description: Transactivation of human GAL4-fused LXRalpha ligand binding domain expressed in […] cells at 10 uM after 12 to 14 hrs by dual-glo luciferase reporter gene assay. Type of series: cell-based. Put shortly: as §1
In series [8] the target is Nuclear receptor subfamily 1 group I member 2 (Homo sapiens, UniProt O75469). The experiment in a line: Transactivation of human GAL4-fused PXR ligand binding domain expressed in […] cells at 10 uM after 12 to 14 hrs by dual-glo luciferase reporter gene assay. The class given is cell-based. The essentials: as §1
The target of series [9] is G-protein coupled bile acid receptor 1 (Homo sapiens) (UniProt Q8TDU6). Description: Antagonist activity at TGR5 (unknown origin) at 10 uM.
Series [10] concerns Liver. Description: Drug metabolism in Sprague-Dawley rat liver microsomes assessed as N-(4-Amino-2-chlorobenzyl)-4-(tert-butyl)benzamide formation at 10 uM preincubated with NADPH regenerating system for 5 mins followed by addition of liver microsomes by LC-MS/MS method. Type of series: ADME, microsome.
The subject of series [11] is Liver. Description: Drug metabolism in Sprague-Dawley rat liver microsomes assessed as 4-tert-butyl-N-(2-chloro-4-(methylsulfonamido)benzyl)-3-hydroxybenzamide formation at 10 uM preincubated with NADPH regenerating system for 5 mins followed by addition of liver microsomes by LC-MS/MS method. Type of series: ADME, microsome.
The test system of series [12] is Liver. The experiment in a line: Drug metabolism in Sprague-Dawley rat liver microsomes assessed as N-(2-chloro-4-(methylsulfonamido)benzyl)-4-(1-hydroxy-2-methylpropan-2-yl)benzamide formation at 10 uM preincubated with NADPH regenerating system for 5 mins followed by addition of liver microsomes by LC-MS/MS method. Type of series: ADME, microsome.

Activity calls are given as the source filed them. No cut-off for these calls is given here.

Sequence of Vitamin D3 receptor (Homo sapiens) (P11473 whole entry, the tested form may be a part): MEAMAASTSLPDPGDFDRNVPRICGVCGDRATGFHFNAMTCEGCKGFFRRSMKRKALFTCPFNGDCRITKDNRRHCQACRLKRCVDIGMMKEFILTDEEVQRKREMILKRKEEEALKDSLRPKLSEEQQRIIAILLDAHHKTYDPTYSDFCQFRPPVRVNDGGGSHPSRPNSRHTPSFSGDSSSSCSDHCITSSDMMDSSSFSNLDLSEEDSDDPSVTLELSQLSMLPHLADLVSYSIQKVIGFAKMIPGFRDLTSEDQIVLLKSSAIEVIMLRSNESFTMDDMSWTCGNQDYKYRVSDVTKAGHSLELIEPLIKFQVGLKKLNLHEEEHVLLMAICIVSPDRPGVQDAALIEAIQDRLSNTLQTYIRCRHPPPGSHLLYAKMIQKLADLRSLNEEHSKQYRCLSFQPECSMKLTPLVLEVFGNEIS
Sequence of Peroxisome proliferator-activated receptor delta (Homo sapiens) (Q03181 whole entry, the tested form may be a part): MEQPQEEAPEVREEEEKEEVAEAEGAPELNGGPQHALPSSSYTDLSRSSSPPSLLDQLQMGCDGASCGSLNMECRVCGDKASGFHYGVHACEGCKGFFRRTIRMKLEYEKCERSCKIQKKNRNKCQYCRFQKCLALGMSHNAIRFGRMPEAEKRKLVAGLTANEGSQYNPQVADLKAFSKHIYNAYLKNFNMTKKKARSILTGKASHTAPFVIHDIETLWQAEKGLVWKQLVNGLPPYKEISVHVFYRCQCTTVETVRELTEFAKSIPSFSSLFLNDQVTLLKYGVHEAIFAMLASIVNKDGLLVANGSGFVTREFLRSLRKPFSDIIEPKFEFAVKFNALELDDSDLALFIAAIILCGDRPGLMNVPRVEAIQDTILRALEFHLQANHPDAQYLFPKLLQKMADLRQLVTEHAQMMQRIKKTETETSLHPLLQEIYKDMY
Sequence of Oxysterols receptor LXR-alpha (Homo sapiens) (Q13133 whole entry, the tested form may be a part): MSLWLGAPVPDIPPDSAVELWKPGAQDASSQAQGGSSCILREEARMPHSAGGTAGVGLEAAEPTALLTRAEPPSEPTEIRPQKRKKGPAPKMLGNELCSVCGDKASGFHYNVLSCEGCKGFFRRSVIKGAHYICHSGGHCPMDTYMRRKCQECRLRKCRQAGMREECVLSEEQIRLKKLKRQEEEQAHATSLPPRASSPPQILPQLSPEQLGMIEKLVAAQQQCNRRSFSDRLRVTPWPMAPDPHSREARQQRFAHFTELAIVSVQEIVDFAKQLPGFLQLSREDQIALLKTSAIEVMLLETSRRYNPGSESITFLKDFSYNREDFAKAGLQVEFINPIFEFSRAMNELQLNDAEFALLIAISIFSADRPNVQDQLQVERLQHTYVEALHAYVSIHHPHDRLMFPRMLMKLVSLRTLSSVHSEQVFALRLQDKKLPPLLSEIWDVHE
Sequence of G-protein coupled bile acid receptor 1 (Homo sapiens) (Q8TDU6 whole entry): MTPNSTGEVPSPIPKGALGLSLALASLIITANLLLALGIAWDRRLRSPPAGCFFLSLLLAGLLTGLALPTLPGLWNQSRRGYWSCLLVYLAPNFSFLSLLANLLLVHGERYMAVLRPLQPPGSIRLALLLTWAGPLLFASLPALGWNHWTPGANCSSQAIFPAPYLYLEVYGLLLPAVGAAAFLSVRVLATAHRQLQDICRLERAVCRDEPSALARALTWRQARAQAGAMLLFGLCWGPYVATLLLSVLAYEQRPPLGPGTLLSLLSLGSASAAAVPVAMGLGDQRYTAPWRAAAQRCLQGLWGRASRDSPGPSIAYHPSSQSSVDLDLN
Sequence of Retinoic acid receptor beta (Homo sapiens) (P10826 whole entry, the tested form may be a part): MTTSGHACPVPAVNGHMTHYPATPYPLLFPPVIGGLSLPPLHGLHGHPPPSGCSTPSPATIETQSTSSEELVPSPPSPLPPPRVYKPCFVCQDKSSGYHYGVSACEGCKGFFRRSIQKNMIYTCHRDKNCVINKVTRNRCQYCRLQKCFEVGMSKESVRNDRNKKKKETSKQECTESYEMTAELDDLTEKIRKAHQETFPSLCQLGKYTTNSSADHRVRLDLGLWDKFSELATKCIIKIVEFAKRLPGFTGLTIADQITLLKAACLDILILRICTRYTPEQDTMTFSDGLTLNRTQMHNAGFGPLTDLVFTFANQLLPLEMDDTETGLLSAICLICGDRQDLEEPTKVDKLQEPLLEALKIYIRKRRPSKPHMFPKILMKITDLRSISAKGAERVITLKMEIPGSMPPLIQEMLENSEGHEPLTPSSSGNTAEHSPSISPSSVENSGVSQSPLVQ
Sequence of Retinoic acid receptor alpha (Homo sapiens) (P10276 whole entry, the tested form may be a part): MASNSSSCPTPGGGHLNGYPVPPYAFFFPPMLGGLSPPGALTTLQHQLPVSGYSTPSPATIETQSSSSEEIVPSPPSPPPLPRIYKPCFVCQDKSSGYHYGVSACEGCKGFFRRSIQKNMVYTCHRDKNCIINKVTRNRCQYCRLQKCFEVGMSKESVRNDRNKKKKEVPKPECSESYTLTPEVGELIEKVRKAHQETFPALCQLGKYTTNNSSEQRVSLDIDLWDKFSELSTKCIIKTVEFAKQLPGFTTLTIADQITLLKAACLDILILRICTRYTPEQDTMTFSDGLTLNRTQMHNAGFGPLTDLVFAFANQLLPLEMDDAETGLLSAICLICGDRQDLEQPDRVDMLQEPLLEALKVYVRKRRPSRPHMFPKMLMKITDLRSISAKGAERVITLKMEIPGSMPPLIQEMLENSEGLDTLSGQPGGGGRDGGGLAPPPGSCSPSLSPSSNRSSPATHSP
Sequence of Nuclear receptor subfamily 1 group I member 2 (O75469 whole entry, the tested form may be a part): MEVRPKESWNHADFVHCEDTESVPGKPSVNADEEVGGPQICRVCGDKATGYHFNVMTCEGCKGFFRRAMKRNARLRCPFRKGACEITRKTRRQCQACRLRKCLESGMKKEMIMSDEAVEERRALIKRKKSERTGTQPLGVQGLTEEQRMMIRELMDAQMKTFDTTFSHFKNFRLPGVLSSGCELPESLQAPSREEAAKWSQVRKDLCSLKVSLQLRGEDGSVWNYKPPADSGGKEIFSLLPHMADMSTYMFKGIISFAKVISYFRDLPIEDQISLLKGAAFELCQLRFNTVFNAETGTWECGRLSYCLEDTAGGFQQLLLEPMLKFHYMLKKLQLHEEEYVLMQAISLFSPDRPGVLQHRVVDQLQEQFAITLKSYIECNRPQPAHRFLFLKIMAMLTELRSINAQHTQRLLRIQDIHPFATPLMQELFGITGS

Compound `CC(C)(C)c1ccc(C(=O)NCc2ccc(NS(C)(=O)=O)cc2Cl)cc1` gave an Emax in [1] of 35%. Moreover, the outcome in series [2], in series [3], in series [4], in series [5] and in series [7] was inactive. Further, the Activity was 317% in series [6] and “Not Active” in series [8]. For the same compound, the inhibition entry in series [9] is “inactive”. Further, the values for the Drug metabolism entry in [10], in series [11] and in series [12] were “Metabolite_Detected”, “Metabolite_Notdetected” and “Metabolite_Detected”, respectively.
